High-throughput results as filed in PubChem BioAssay.
SIAE primary: human SIAE inhibitors, primary screen, biochemical, fluorescence polarization, FP-Rh probe, 1536-well HTS; inhibition, % at 9.66 µM; AID 1053197, 2014; actives 0.69% (n = 370,000); SIAE FP-Rh probe binding; Sialate O-acetylesterase (Homo sapiens), Q9HAT2;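 active = inhibition above a cutoff: mean of compounds within the control limits plus 3 SD of those, cut at about 17% in these data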;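 also: 0% = plate median of compound wells and 100% = probe without SIAE protein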
HTRA1 inh: HTRA1 serine protease inhibitors, primary screen, biochemical, fluorescence polarization, HTS; recombinant HTRA1, FP-rhodamine activity-based probe; AID 504803, 2011; actives 0.5% (n = 340,000); inhibition, % at 5.96 µM; in the data active = inhibition above about 36%;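 also: 0% = enzyme with DMSO and 100% = wells lacking enzyme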
TCR-CD3 inh: inhibitors of human TCR-CD3 interaction, primary screen, biochemical, fluorescence, TAMRA-labeled TCR probe. T-cell receptor (TCR). inhibition, % at 9.4 µM. actives 0.37% (n = 360,000). AID 651800, 2012; in the data active = inhibition above about 19%;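 also: recombinant mutant TCR 2C K166C tagged with TAMRA read by polarization; 0% = receptor in buffer alone and 100% = receptor with positive control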
ARNT-TACC3 inh: disruptors of ARNT/TACC3 protein interaction, primary screen, biochemical, AlphaScreen, single concentration; AlphaScreen His-ARNT PAS-B/GST-TACC3 binding, luminescence; TACC3 fragment carries E629A point mutation; actives 0.66% (n = 390,000); AID 623870, 2012; inhibition, % at 9.99 µM;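 active = mean inhibition of replicates at least 50% and at least half of replicates each reaching 50%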;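 also: 0% = complete ARNT plus TACC3 wells and 100% = ARNT alone without TACC3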
mABHD4 FP: ABHD4 inhibitors, primary screen, biochemical, fluorescence polarization, mouse | (Lyso)-N-acylphosphatidylethanolamine lipase (Mus musculus), Q8VD66 | purified mABHD4, FP-Rh probe fluorescence polarization | inhibition, % at 8.92 µM | actives 0.54% (n = 370,000) | AID 720543, 2013;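 active = inhibition exceeding the mean over every tested compound plus 3 SD, cut at about 30% in these data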;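 also: 0% = plate median of compound wells and 100% = S159A mutant with DMSO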
Target sequence (Q8VD66 whole entry, looked up): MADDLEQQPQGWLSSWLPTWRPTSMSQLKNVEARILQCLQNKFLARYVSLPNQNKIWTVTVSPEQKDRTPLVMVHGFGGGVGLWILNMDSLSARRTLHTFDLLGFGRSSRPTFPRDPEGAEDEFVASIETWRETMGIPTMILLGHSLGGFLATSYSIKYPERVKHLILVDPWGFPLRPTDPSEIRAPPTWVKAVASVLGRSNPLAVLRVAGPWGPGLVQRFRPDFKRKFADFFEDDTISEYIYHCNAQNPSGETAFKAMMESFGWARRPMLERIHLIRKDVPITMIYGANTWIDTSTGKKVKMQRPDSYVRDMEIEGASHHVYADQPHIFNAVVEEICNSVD
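Test system: mouse ABHD4 enzyme, wild type. Reagent: FP-Rh fluorescent activity-based probe, added after compound pre-incubation. Timing: pre-incubation 45 min, probe exposure 60 min, at 25 °C. Technique: FP readout, ex 525 nm / em 598 nm. Benchmarks: high control S159A mutant with DMSO, low control median of compound wells.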
SIAE confirm: human SIAE inhibitors, retest, confirmation, biochemical, fluorescence polarization, FP-Rh probe, triplicate; SIAE FP-Rh activity-based probe; inhibition, % at 9.66 µM; actives 13% (n = 2,300); shares compounds with SIAE primary;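 active = mean inhibition of the replicates above the hit cutoff set in the primary screen, cut at about 17% in these data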;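 also: 0% = SIAE with DMSO and probe and 100% = probe without SIAE; inhibitors lower polarization as more probe stays unbound to SIAE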
An asterisk follows results filed as active; / = no result shown. Rows were chosen to be rich in hits. Some 1.8% of all compounds tested hit in one or more screens of this group.

SMILES | SIAE primary | HTRA1 inh | TCR-CD3 inh | ARNT-TACC3 inh | mABHD4 FP | SIAE confirm
O=C(NNc1ccccc1C(F)(F)F)c1sccc1Br | 24.9* | -6.2 | 7.1 | 0.0 | -1.4 | -2.8
O=S(=O)(NC1CCCc2ccccc21)c1cnc[nH]1 (configuration not stated) | 26.3* | 3.0 | -2.1 | -3.6 | -3.3 | -3.0
O=C(Cc1ccc(F)cc1)N1CCN(c2ccc([N+](=O)[O-])cc2)CC1 | 20.4* | 6.0 | 3.8 | 2.4 | -1.9 | 5.2
C=CCOc1ccc(/C=N/NC(=O)c2cc3c(OC)cc(OC)cc3[nH]2)cc1 | 27.4* | 20.9 | 0.7 | 0.2 | -5.5 | -18.5
C[C@H](CO)N1C[C@H](C)[C@H](CN(C)S(C)(=O)=O)Oc2c(NC(=O)C3CCCCC3)cccc2C1=O | / | / | / | 3.2 | / | /
CC(C)C1=CC2C3C(=O)N(c4ccccc4)C(=O)C3C1C(=O)C2(C)O (configuration not stated) | 20.6* | / | 7.2 | / | 2.1 | 3.4
O=[N+]([O-])c1ccc(-c2nc3ccc([N+](=O)[O-])cc3[nH]2)cc1 | 18.1* | -4.0 | 6.0 | 1.2 | -10.1 | 7.0
O=C(NCC(=O)N1CCN(c2ncccn2)CC1)c1ccc(F)cc1 | 22.5* | 11.1 | -5.6 | 1.8 | -0.2 | -5.0
C[C@H]1CN([C@@H](C)CO)C(=O)c2cc(-c3cccc(F)c3)cnc2O[C@H]1CN(C)C(=O)C1CCCCC1 | / | / | / | 7.5 | / | /
O=C(Cc1ccncc1)N[C@H]1CC[C@@H](CCn2cc(-c3ccccc3F)nn2)O[C@@H]1CO | / | / | / | -6.4 | / | /
COc1ccc(S(=O)(=O)Nc2cccc3c2O[C@@H](CN(C)C(=O)Nc2ccc(F)cc2)[C@@H](C)CN([C@@H](C)CO)C3=O)cc1 | / | / | / | -2.5 | / | /
COc1c(O)cc2oc(-c3ccc(O)cc3)cc(=O)c2c1O | 3.1 | -2.4 | 4.4 | 41.2 | 10.7 | /
CN(C)c1ccc(C2SCCN2C(=O)c2ccc([N+](=O)[O-])cc2)cc1 (configuration not stated) | 18.7* | -1.3 | -5.4 | 4.8 | 1.9 | 4.2
C[C@@H]1CN([C@H](C)CO)C(=O)c2cc(C#Cc3ccccc3F)cnc2O[C@@H]1CN(C)C(=O)Cc1ccccc1 | / | / | / | 5.2 | / | /
Cc1c(C)n(CCc2ccccc2)c2ncnc(NCCCO)c12 | 18.1* | -9.7 | 5.8 | 14.3 | -4.5 | 5.2
CCOC(=O)/C(C)=N/Nc1nc(-c2ccc(NC(C)=O)cc2)cs1 | 20.3* | / | 1.3 | / | 10.8 | -7.6
C[C@H](CO)N1C[C@H](C)[C@H](CN(C)Cc2ccc(C(=O)O)cc2)Oc2c(NS(C)(=O)=O)cccc2C1=O | / | / | / | -7.1 | / | /
CCCC#Cc1cnc2c(c1)C(=O)N([C@H](C)CO)C[C@@H](C)[C@@H](CN(C)S(=O)(=O)c1cn(C)cn1)O2 | / | / | / | -8.0 | / | /
CC(=O)c1sc(N/N=C/c2cccc(O)c2)nc1C | 0.8 | 0.0 | -0.3 | 1.2 | 7.8 | /
O=C(O)CCC(=O)Nc1nc(-c2ccccc2)cs1 | 19.2* | 6.0 | -1.3 | 2.1 | 0.0 | 3.9
C[C@@H]1CN([C@H](C)CO)C(=O)c2cc(NC(=O)Cn3cnnn3)ccc2O[C@H]1CN(C)Cc1ccc(C(F)(F)F)cc1 | / | / | / | 3.5 | / | /
O=C(c1ccncc1)N1C[C@@H]2[C@H](c3ccccc31)[C@H](CO)N2C(=O)Nc1ccccc1Cl | / | / | / | -2.7 | / | /
Cc1ccc(-c2nc(Nc3ccc(N4CCOCC4)cc3)c3ccccc3n2)cc1 | 20.8* | / | -4.1 | 6.8 | 1.7 | 14.0
COc1ccccc1C(=O)N/C(=C\c1cn(C)c2ccccc12)C(=O)N1CCOCC1 | 21.2* | -2.9 | 8.9 | 0.4 | 0.8 | -30.6
COc1ccc(CN(C)C[C@@H]2OCCCC[C@@H](C)Oc3ccc(NC(=O)Cc4ccccc4)cc3C(=O)N([C@@H](C)CO)C[C@@H]2C)cc1 | / | / | / | 8.2 | / | /
O=C(CSc1nc(O)c(C2CCCCC2)c(=O)[nH]1)NCC1CCCO1 (configuration not stated) | 17.2* | 6.2 | -4.2 | -0.9 | 7.4 | 5.5
C/C(=N\Nc1nc2ccccc2[nH]1)c1cc2ccccc2o1 | 24.0* | 7.7 | -4.0 | 9.4 | 28.8 | 16.5
